Data set [1] in a line: Stability in rat brain after 60 mins. It counts as ADME, tissue-based. The following applies: read-out: Stability. Put shortly:
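Rat brain (1.75 g) homogenized in saline on ice and incubated with formulated [11C] tracer (186 µCi) at 37 °C with shaking. Aliquots quenched into carrier-spiked acetonitrile, centrifuged, and supernatant analysed by radio-HPLC for percent unchanged.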

Data set [2] is described as follows: Stability in monkey whole blood after 30 mins. It counts as ADME, tissue-based, Macaca mulatta. The following applies: rhesus monkey, read-out: Stability.
The nature of data set [3]: Stability in rat whole blood after 60 mins. It counts as ADME, tissue-based. The following applies: read-out: Stability. Put shortly: (§1)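 No-carrier-added [11C] tracer (25.0 µCi monkey, 46.5 µCi rat) in 1 mL whole blood, shaken at 37 °C. Aliquots taken at 60 and 90 min into acetonitrile spiked with carrier, centrifuged, and supernatant radio-HPLC gives percent unchanged. Pellet counting gives extraction recovery.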

Data set [4] relates to Cerebellum. Description: Biodistribution in rat cerebellum at 0.9 to 1.9 Ci/umol, penile iv after 2.83 mins. It counts as ADME, organism-based. The following applies: in vivo, 170 s. In short, it runs like this: (§2)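 No-carrier-added [11C] tracer (0.82-3.6 mCi) given by penile vein to rats, killed at 2.33, 2.83 or 30 min. Brain tissue extracted and homogenized in acetonitrile/water with carrier, plasma treated likewise, urine analysed directly, all by reverse-phase radio-HPLC. Radioactivity normalized to injected dose and body weight as % SUV, split into parent and three radiometabolites.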

Data set [5] concerns Plasma. The experiment in a line: Drug level in monkey plasma at 1.35 Ci/umol after 10 mins. It counts as ADME, cell-free, Macaca mulatta. As to conditions: rhesus monkey. Put shortly: (§3)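 Two monkey experiments with no-carrier-added [11C] tracer given iv. Anticoagulated venous blood drawn at 10 and 30 min, plasma analysed by radio-HPLC. Parent fraction reported as percent of plasma radioactivity and as % SUV.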

Data set [6] deals with Cerebrum. The experiment in a line: Biodistribution in rat cerebrum at 22.94 umol/kg bolus injection after 10 mins. The following applies: in vivo. It counts as ADME, organism-based. In short, it runs like this:
(§4)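 Carrier-added [11C] tracer (carrier 22.94 µmol/kg) injected as bolus into one rat, tissues and plasma taken at 10 min. Samples extracted into acetonitrile and analysed by radio-HPLC. Results given as % SUV, partitioned into parent and radiometabolites A-C.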

In data set [7] the test system is Plasma. The experiment in a line: Biodistribution in rat plasma at 22.94 umol/kg bolus injection after 10 mins. It counts as ADME, organism-based. As to conditions: in vivo. Put shortly:
as §4

The next data set concerns Mus musculus. Description: Ratio of brain radioactivity at maximal uptake to that at 60 min in iv dosed mouse after 60 mins. The following applies: in vivo, 1 h.
Data set [8] has as its system Cerebellum. Description: Biodistribution in rat cerebellum at 0.9 to 1.9 Ci/umol, penile iv after 30 mins. It counts as ADME, organism-based. As to conditions: in vivo, 0.5 h. In short, it runs like this: as §2
Data set [9] concerns Cerebrum. Description: Biodistribution in rat cerebrum at 0.9 to 1.9 Ci/umol, penile iv after 2.83 mins. The following applies: in vivo, 170 s. It counts as ADME, organism-based. In short, it runs like this: as §2
A short description of data set [10]: Stability in monkey whole blood after 90 mins. The following applies: rhesus monkey, read-out: Stability. It counts as ADME, tissue-based, Macaca mulatta. Put shortly: as §1
The subject of data set [11] is Plasma. The experiment in a line: Biodistribution in rat plasma at 0.9 to 1.9 Ci/umol, penile iv after 30 mins. It counts as ADME, organism-based. The following applies: in vivo, 0.5 h. In short, it runs like this:
as §2

A short description of data set [12]: Biodistribution in rat cerebrum at 0.9 to 1.9 Ci/umol, penile iv after 2.33 mins. As to conditions: in vivo, 140 s.
The test system of data set [13] is Plasma. Description: Biodistribution in rat plasma at 0.9 to 1.9 Ci/umol, penile iv after 2.83 mins. It counts as ADME, organism-based. As to conditions: in vivo, 170 s. In short, it runs like this: as §2
Data set [14] has as its system Rattus norvegicus. The experiment in a line: Ratio of brain radioactivity at maximal uptake to that at 60 min in iv dosed rat after 60 mins. The following applies: in vivo, 1 h.
The test system of data set [15] is Plasma. The experiment in a line: Drug level in monkey plasma at 1.35 Ci/umol after 30 mins. It counts as ADME, cell-free, Macaca mulatta. The following applies: rhesus monkey, 0.5 h. Put shortly:
as §3

In data set [16] the test system is Rattus norvegicus. The experiment in a line: Biodistribution in rat urine at 0.9 to 1.9 Ci/umol, penile iv after 2.83 mins. The following applies: in vivo, 170 s. It counts as ADME, organism-based. Put shortly:
as §2

The subject of data set [17] is Cerebrum. Description: Biodistribution in rat cerebrum at 0.9 to 1.9 Ci/umol, penile iv after 30 mins. It counts as ADME, organism-based. The following applies: in vivo, 0.5 h. In short, it runs like this: as §2
The subject of data set [18] is Plasma. Description: Biodistribution in rat plasma at 0.9 to 1.9 Ci/umol, penile iv after 2.33 mins. As to conditions: in vivo, 140 s. It counts as ADME, organism-based. Put shortly:
as §2

A short description of data set [19]: Radiochemical stability after 3 hrs at pH 7.5. It counts as physicochemical. The following applies: pH 7.5, 3 h. In short, it runs like this: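 Purity of formulated tracer (saline with ethanol and polysorbate 80, pH ~7.5) followed over 3 h by radio-HPLC on a C18 column, MeOH/H2O/Et3N 70:30:0.1.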
For data set [20], the system named is Cerebellum. The experiment in a line: Biodistribution in rat cerebellum at 22.94 umol/kg bolus injection after 10 mins. It counts as ADME, organism-based. The following applies: in vivo. In short, it runs like this:
as §4

A short description of data set [21]: Lipophilicity, log D at pH 7.4. It counts as physicochemical. The following applies: buffer. Put shortly:
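Shake-flask partition: 3-5 mg ligand in 0.1 M PBS pH 7.4 (6.0 mL) with n-octanol (1.0 mL), vortexed, shaken, held 10 min at room temperature, centrifuged 5000g. Both phases quantified by reverse-phase HPLC; P taken as organic/aqueous concentration ratio; n = 3.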

Data set [22] addresses Amyloid-beta precursor protein (Homo sapiens, UniProt P05067). The experiment in a line: Binding affinity to beta amyloid plaque in human Alzheimer's disease brain tissue. It counts as tissue-based. Put shortly: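 Competition binding in human AD brain homogenate (1:500 in PBS) against [3H]PIB (0.4 nM), displacer 10^-10 to 10^-5 M from DMSO dilutions, total volume 1.0 mL PBS, 2 h at 37 °C; filtration on polyethyleneimine-treated GF/B, PBS washes, scintillation counting. One-site competition fit; Ki by Cheng-Prusoff using KD from homologous displacement Scatchard analysis.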

For data set [23], the target named is 5-hydroxytryptamine receptor 5A (Homo sapiens) (UniProt P47898). The experiment in a line: Displacement of […] from 5HT5A receptor at 10 uM. (In general: Loss of bound radioactivity is the signal in a displacement assay; it reports binding, not function.)
The target in data set [24] is Alpha-1B adrenergic receptor (Homo sapiens) (UniProt P35368). Description: Displacement of […] from adrenergic alpha-1b receptor at 10 uM.
Data set [25] addresses 5-hydroxytryptamine receptor 7 (Homo sapiens) (UniProt P34969). The experiment in a line: Displacement of […] from 5HT7 receptor at 10 uM.
Data set [26] concerns the target 5-hydroxytryptamine receptor 1D (Homo sapiens) (UniProt P28221). The experiment in a line: Displacement of […] from 5HT1D receptor at 10 uM.
Data set [27] addresses D(1A) dopamine receptor (Homo sapiens) (UniProt P21728). Description: Displacement of […] from dopamine D1 receptor at 10 uM.
In data set [28] the target is 5-hydroxytryptamine receptor 1B (Homo sapiens) (UniProt P28222). The experiment in a line: Displacement of […] from 5HT1B receptor at 10 uM.
Data set [29] has as its target 5-hydroxytryptamine receptor 1A (Homo sapiens) (UniProt P08908). Description: Displacement of […] from 5HT1A receptor at 10 uM.
The target of data set [30] is Alpha-1A adrenergic receptor (Homo sapiens) (UniProt P35348). Description: Displacement of […] from adrenergic Alpha-1A receptor at 10 uM.
Data set [31] has as its target D(2) dopamine receptor (Homo sapiens) (UniProt P14416). Description: Displacement of […] from dopamine D2 receptor at 10 uM.
Data set [32] concerns the target 5-hydroxytryptamine receptor 1E (Homo sapiens) (UniProt P28566). Description: Displacement of […] from 5HT1E receptor at 10 uM.
In data set [33] the target is D(3) dopamine receptor (Homo sapiens) (UniProt P35462). The experiment in a line: Displacement of […] from dopamine D3 receptor at 10 uM.
Data set [34] deals with Beta-2 adrenergic receptor (Homo sapiens) (UniProt P07550). Description: Displacement of […] from adrenergic beta 2 receptor at 10 uM.
The target in data set [35] is 5-hydroxytryptamine receptor 2A (Homo sapiens) (UniProt P28223). Description: Displacement of […] from 5HT2A receptor at 10 uM.
The target in data set [36] is 5-hydroxytryptamine receptor 2C (Homo sapiens) (UniProt P28335). The experiment in a line: Displacement of […] from 5HT2C receptor at 10 uM.
Data set [37] has as its target Histamine H1 receptor (Homo sapiens) (UniProt P35367). The experiment in a line: Displacement of […] from histamine H1 receptor at 10 uM.
Data set [38] concerns the target D(1B) dopamine receptor (Homo sapiens) (UniProt P21918). The experiment in a line: Displacement of […] from dopamine D5 receptor at 10 uM.
Data set [39] deals with 5-hydroxytryptamine receptor 2B (Homo sapiens) (UniProt P41595). Description: Displacement of […] from 5HT2B receptor at 10 uM.
The target of data set [40] is Mu-type opioid receptor (Homo sapiens) (UniProt P35372). The experiment in a line: Displacement of radioligand from mu opioid receptor at 10 uM.
Data set [41] has as its target 5-hydroxytryptamine receptor 6 (Homo sapiens) (UniProt P50406). Description: Displacement of […] from 5HT6 receptor at 10 uM.
For data set [42], the target named is 5-hydroxytryptamine receptor 3A (Homo sapiens) (UniProt P46098). The experiment in a line: Displacement of […] from 5HT3 receptor at 10 uM.
The target in data set [43] is Alpha-2A adrenergic receptor (Homo sapiens) (UniProt P08913). Description: Displacement of […] from adrenergic alpha-2a receptor at 10 uM.
Data set [44] addresses D(4) dopamine receptor (Homo sapiens) (UniProt P21917). Description: Displacement of […] from dopamine D4 receptor at 10 uM.

SMILES strings stand for the structures.

Amyloid-beta precursor protein, sequence (P05067 whole entry): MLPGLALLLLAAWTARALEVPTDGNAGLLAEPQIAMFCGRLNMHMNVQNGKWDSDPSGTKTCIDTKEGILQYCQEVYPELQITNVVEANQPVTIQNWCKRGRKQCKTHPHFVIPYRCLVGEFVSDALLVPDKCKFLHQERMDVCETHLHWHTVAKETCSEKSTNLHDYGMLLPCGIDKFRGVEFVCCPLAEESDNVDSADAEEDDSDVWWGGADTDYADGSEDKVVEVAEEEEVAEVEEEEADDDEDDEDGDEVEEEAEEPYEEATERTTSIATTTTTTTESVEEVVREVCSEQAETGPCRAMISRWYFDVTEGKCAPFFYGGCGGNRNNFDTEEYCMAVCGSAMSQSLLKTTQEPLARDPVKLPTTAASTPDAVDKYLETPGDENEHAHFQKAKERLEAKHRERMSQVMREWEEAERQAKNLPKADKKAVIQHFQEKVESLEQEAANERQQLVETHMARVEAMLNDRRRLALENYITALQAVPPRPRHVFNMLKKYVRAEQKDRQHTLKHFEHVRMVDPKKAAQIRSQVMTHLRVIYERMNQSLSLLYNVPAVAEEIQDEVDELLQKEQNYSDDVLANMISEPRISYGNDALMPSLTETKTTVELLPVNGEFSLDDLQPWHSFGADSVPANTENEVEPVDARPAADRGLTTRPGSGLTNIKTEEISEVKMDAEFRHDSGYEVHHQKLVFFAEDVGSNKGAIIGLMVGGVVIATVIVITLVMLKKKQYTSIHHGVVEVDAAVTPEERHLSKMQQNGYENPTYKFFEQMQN
Alpha-1B adrenergic receptor (Homo sapiens), sequence (P35368 whole entry): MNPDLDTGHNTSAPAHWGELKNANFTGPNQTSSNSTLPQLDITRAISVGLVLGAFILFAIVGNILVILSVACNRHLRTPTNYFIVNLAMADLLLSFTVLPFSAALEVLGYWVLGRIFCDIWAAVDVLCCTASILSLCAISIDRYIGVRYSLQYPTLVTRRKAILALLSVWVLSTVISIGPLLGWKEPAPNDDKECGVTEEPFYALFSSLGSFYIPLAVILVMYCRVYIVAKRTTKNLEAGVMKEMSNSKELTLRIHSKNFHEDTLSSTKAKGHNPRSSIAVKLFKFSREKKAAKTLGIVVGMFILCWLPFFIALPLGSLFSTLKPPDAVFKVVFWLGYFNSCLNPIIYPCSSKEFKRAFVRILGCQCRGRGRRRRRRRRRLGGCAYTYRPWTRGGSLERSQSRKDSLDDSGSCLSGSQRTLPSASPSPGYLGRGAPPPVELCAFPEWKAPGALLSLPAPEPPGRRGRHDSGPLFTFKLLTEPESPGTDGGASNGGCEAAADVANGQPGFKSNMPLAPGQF
D(3) dopamine receptor (Homo sapiens), sequence (P35462 whole entry): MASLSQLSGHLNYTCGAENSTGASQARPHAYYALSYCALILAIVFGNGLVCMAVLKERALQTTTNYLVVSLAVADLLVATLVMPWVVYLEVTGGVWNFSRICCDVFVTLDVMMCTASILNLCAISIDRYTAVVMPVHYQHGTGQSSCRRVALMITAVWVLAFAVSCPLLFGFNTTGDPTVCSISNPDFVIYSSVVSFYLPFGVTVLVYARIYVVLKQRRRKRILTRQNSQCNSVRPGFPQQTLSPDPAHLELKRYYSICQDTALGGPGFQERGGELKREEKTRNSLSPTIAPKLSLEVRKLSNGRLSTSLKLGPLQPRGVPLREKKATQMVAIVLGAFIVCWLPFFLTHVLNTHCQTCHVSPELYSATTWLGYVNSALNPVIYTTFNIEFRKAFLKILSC
D(2) dopamine receptor (Homo sapiens), sequence (P14416 whole entry): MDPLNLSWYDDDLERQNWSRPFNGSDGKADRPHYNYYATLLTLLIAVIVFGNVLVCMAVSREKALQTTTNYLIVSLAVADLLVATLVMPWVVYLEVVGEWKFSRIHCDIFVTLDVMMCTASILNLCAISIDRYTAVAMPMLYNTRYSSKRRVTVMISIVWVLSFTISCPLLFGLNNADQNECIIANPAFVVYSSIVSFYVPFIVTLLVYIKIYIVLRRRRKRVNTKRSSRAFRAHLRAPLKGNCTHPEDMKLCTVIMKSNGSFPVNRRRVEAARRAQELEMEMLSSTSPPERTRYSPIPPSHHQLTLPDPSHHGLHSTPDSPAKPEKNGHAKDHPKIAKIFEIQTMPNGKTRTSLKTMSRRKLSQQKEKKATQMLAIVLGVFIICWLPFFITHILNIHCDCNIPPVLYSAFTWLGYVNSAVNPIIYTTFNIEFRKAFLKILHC
Alpha-2A adrenergic receptor (Homo sapiens), sequence (P08913 whole entry): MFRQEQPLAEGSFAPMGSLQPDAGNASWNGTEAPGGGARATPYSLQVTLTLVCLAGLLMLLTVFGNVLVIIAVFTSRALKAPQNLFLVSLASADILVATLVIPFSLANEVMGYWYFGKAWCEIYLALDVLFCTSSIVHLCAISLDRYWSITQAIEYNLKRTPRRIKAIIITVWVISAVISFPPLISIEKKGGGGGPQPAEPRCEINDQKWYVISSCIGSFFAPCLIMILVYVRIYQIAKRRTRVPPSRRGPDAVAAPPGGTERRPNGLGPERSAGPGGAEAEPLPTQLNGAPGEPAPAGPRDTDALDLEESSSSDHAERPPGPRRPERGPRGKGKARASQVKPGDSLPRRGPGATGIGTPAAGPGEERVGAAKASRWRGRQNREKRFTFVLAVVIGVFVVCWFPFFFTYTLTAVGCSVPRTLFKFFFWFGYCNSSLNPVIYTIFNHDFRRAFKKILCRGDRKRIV
5-hydroxytryptamine receptor 6 (Homo sapiens), sequence (P50406 whole entry): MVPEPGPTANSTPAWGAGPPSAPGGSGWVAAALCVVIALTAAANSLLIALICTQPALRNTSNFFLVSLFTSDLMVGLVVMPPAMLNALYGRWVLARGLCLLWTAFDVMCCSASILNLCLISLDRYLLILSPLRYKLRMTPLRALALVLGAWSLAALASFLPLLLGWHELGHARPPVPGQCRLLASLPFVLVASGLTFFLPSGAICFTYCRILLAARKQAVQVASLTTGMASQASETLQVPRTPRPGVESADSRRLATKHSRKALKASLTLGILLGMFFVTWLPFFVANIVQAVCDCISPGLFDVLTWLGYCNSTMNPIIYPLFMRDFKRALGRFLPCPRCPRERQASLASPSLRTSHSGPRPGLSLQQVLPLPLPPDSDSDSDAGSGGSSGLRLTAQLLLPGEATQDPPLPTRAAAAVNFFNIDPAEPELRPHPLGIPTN
D(4) dopamine receptor (Homo sapiens), sequence (P21917 whole entry): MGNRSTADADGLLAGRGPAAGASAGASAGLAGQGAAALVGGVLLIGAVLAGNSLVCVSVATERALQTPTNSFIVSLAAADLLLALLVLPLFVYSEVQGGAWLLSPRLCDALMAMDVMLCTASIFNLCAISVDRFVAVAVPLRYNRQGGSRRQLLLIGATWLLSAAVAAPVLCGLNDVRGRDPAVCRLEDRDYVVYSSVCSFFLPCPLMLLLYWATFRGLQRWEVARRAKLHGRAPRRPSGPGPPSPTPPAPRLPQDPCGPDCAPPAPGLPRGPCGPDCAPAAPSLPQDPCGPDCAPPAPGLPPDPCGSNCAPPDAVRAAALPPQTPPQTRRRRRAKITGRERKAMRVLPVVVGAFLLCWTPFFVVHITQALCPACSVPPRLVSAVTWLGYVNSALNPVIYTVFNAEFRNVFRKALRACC
D(1B) dopamine receptor (Homo sapiens), sequence (P21918 whole entry): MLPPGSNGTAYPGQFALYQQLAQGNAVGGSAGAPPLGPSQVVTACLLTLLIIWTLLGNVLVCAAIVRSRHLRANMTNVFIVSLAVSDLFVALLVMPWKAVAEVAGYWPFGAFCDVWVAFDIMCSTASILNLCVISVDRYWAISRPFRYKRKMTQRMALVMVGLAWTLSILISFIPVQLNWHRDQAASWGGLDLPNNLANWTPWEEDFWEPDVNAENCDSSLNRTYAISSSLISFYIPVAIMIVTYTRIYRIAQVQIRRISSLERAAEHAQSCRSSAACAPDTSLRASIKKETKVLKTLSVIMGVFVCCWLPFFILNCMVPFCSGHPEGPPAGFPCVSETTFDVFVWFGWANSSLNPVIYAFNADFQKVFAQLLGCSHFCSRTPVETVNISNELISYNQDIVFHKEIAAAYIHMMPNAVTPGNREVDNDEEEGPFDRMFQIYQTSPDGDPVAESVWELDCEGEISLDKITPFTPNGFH
5-hydroxytryptamine receptor 1A (Homo sapiens), sequence (P08908 whole entry): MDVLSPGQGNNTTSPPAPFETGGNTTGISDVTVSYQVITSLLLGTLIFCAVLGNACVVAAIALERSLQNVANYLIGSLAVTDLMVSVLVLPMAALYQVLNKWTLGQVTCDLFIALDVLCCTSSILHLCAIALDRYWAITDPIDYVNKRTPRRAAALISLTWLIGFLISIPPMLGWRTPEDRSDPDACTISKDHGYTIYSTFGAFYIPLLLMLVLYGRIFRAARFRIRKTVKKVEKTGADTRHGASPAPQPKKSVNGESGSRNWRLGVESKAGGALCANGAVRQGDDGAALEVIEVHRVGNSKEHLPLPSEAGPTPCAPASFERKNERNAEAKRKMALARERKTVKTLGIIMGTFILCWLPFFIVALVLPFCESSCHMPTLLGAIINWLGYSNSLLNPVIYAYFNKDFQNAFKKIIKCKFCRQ
Mu-type opioid receptor (Homo sapiens), sequence (P35372 whole entry): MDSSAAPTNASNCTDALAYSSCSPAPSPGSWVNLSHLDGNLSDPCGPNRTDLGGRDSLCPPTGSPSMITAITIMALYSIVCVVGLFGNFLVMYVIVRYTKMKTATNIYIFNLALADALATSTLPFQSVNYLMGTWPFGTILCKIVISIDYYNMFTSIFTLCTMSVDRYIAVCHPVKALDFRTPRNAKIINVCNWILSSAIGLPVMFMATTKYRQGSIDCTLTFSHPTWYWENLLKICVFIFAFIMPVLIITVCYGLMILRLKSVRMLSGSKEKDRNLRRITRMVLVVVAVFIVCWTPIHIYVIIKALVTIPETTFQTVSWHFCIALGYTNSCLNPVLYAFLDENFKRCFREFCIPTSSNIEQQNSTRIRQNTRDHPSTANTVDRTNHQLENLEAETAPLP

`CN(C)c1ccc(-c2cn3cc(S[11CH3])ccc3n2)cc1`: the figures for the remaining at 1 h in data set [1] and in data set [3] were 93.6% and 91%, respectively. Further, the remaining at 0.5 h in data set [2] was 96.2%. Also, the Drug uptake is 31.9% with Cerebellum [4]; 80.9% in the data set on Cerebrum [6]; 55.3% in the data set on Plasma [7]; 18.6% with Cerebellum [8]; 30.2% in the data set on Cerebrum [9]; 0.2% with Plasma [11]. The Drug uptake in [12] turned out to be 41.9%; with Plasma [13], 9.15%; with Rattus norvegicus [16], 25.7%; with Cerebrum [17], 13%; in the data set on Plasma [18], 9.57%; in the data set on Cerebellum [20], 83.1%. Moreover, the Activity with Plasma [5] was found to be 12.4%; in the data set with Plasma [15], 3.5%. In addition, the Ratio with Mus musculus turned out to be 11.1; in the data set on Rattus norvegicus [14], 18.7. In data set [10], the remaining at 1.5 h was 94.5%. Besides, in [19], the Stability entry is reported as “Stable”.

As usually defined, the logD is the decadic logarithm of the distribution of all forms, ionised or not, between an organic phase and buffer at a given pH. Consider `CN(C)c1ccc(-c2cn3cc(I)ccc3n2)cc1`, for which the logD in [21] is 3.58.

For orientation: Ki means a measure of affinity in units of concentration, obtained from inhibition or displacement. In turn, `CNc1ccc(-c2cn3cc(SC)ccc3n2)cc1` came in with a Ki in [22] of 80 nM. The logD in data set [21] was 3.6.

As for `CSc1ccc2nc(-c3ccc(N)cc3)cn2c1`, the Ki in [22] came out at 377 nM. This compound showed a logD in data set [21] of 2.6.

The inhibition is the relative decrease from the control value, in per cent. Take `CSc1ccc2nc(-c3ccc(N(C)C)cc3)cn2c1`: the Activity in data set [23], in [24], in data set [25], in data set [26], in [27] and in [28] was < 50% each time. The Activity in data set [29], in [30], in data set [31], in [32], in [33] and in data set [34] was < 50% each time. In addition, the Activity in data set [35], in data set [36], in data set [37], in [38], in data set [39] and in [41] was < 50% each time. Besides, the Activity in data set [42], in [43] and in data set [44] was < 50% in each case. The compound also came in with a logD in [21] of 4.1. Moreover, the inhibition in data set [40] is < 50%.

`CSc1ccc2nc(-c3ccc(N(C)[11CH3])cc3)cn2c1`: the Ratio in the data set on Rattus norvegicus [14] turned out to be 6.1.

In [22], `COC(=O)CCSc1ccc2nc(-c3ccc(N(C)C)cc3)cn2c1` returned an inhibition constant (Ki) of 205 nM. The logD in data set [21] came to 3.6.

Source of the values: ChEMBL document CHEMBL1140705, “Synthesis and evaluation of N-methyl and S-methyl 11C-labeled 6-methylthio-2-(4'-N,N-dimethylamino)phenylimidazo[1,2-a]pyridines as radioligands for imaging beta-amyloid plaques in Alzheimer's disease” (J Med Chem, 2008).
